One experiment addresses Aurora kinase B (Homo sapiens, UniProt Q96GD4). Kind of experiment: Inhibition of human recombinant aurora B kinase. The method in brief:
(§1)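 Recombinant human Aurora kinase (A, B or C); myelin basic protein substrate (1 mg/mL) with 15 µM [γ-33P]ATP in buffer C (25 mM Mops pH 7.2, 60 mM β-glycerophosphate, 15 mM p-nitrophenylphosphate, 5 mM EGTA, 15 mM MgCl2, 1 mM DTT, 1 mM vanadate, 1 mM phenylphosphate), 30 min at 30 °C. Stopped by spotting on P81 paper, washed in 1% phosphoric acid, scintillation counted. IC50 from dose-response curves over various concentrations.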

The next experiment concerns the target T1, Aurora kinase C (Homo sapiens, UniProt Q9UQB9).
T1 sequence (Q9UQB9 whole entry): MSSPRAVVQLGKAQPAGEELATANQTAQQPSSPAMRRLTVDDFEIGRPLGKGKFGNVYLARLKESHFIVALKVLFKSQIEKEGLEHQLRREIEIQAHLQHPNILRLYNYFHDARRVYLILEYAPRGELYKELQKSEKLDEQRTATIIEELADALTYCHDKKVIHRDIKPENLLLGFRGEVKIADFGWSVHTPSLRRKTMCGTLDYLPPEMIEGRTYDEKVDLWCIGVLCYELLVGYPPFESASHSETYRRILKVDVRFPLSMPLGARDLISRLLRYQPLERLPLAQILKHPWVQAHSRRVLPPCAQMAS
Kind of experiment: Inhibition of human recombinant aurora C kinase. A digest of the protocol: as §1

The target in a further experiment is T2, Aurora kinase A (Homo sapiens, UniProt O14965).
T2 sequence (O14965 whole entry): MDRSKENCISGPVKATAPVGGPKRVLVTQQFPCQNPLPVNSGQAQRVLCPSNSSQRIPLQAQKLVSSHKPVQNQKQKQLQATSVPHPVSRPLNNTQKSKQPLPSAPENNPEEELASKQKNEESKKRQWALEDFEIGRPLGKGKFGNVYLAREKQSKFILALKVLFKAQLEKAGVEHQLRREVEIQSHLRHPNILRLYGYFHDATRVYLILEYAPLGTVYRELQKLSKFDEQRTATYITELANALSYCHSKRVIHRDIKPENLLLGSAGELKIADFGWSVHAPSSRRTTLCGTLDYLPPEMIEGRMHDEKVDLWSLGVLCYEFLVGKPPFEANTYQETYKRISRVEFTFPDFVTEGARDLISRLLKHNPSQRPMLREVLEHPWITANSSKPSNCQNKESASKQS
Kind of experiment: Inhibition of human recombinant aurora A kinase.

The structures appear in SMILES notation. A value given as a limit tells only on which side of the number the result lay.

As a reminder, the IC50 is the concentration at which inhibition is half-maximal.

Aurora kinase B, sequence (Q96GD4 whole entry): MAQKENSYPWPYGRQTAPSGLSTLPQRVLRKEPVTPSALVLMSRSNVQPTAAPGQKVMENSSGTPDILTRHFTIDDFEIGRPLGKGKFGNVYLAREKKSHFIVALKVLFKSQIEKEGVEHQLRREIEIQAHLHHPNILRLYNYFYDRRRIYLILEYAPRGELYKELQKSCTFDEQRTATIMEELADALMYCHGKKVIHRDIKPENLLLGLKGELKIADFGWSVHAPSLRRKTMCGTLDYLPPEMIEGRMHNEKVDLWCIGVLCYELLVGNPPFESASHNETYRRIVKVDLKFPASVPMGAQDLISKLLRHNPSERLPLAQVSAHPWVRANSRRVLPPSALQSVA

On to `O=Nc1c(-c2c(O)[nH]c3c(I)cccc23)[nH]c2ccccc12`, for which the IC50 was 10 µM at Aurora kinase B, 0.6 µM at Aurora kinase C and above 100 µM at Aurora kinase A.

In the case of `O=C1C(c2c(O)[nH]c3c(F)cccc23)=Nc2ccccc21`, the IC50 at Aurora kinase B, on Aurora kinase C and on Aurora kinase A was above 100 µM in each case.

Consider `CC(=O)O/N=C1\C(=C2\C(=O)Nc3c(I)cccc32)Nc2ccccc21`, for which the IC50 at Aurora kinase B was above 100 µM; on Aurora kinase C, 28 µM; on Aurora kinase A, above 100 µM.

Take `O=Nc1c(-c2c(O)[nH]c3c(F)cccc23)[nH]c2ccccc12`: the IC50 on Aurora kinase B turned out to be 7 µM; at Aurora kinase C it was 1 µM; at Aurora kinase A, 2 µM.

For `CC(=O)O/N=C1\C(=C2\C(=O)Nc3c(Br)cccc32)Nc2ccccc21`, the IC50 was 20 µM at Aurora kinase B, 4.5 µM on Aurora kinase C and above 100 µM on Aurora kinase A.

With `O=C1C(c2c(O)[nH]c3c(Cl)cccc23)=Nc2ccccc21`, the 50% inhibitory concentration (IC50) at Aurora kinase B, at Aurora kinase C and on Aurora kinase A was above 100 µM throughout.

As for `O=Nc1c(-c2c(O)[nH]c3c(Br)cccc23)[nH]c2ccccc12`, the IC50 worked out at 4.6 µM on Aurora kinase B and 0.7 µM at Aurora kinase C.

`O=C1C(c2c(O)[nH]c3c(Br)cccc23)=Nc2ccccc21`: the IC50 on Aurora kinase B, at Aurora kinase C and at Aurora kinase A was above 100 µM each time.

With `CC(=O)O/N=C1\C(c2c(O)[nH]c3ccccc23)=Nc2ccccc21`, the IC50 amounted to 2.1 µM on Aurora kinase B, 0.7 µM on Aurora kinase C and 2.3 µM on Aurora kinase A.

With `CO/N=C1\C(=C2\C(=O)Nc3c(Cl)cccc32)Nc2ccccc21`, the IC50 on Aurora kinase B, at Aurora kinase C and on Aurora kinase A was above 100 µM throughout.

With `CC(=O)O/N=C1\C(=C2\C(=O)Nc3c(Cl)cccc32)Nc2ccccc21`, the IC50 on Aurora kinase B, at Aurora kinase C and at Aurora kinase A was above 100 µM in each case.

`O=C1C(c2c(O)[nH]c3c(I)cccc23)=Nc2ccccc21`: the IC50 on Aurora kinase B, on Aurora kinase C and at Aurora kinase A was above 100 µM in each case.

Take `CC(=O)O/N=C1\C(=C2\C(=O)Nc3c(F)cccc32)Nc2ccccc21`: the IC50 on Aurora kinase B amounted to 8 µM; at Aurora kinase C, 1 µM; at Aurora kinase A, 20 µM.

Regarding `O=Nc1c(-c2c(O)[nH]c3c(Cl)cccc23)[nH]c2ccccc12`, the results for the IC50 on Aurora kinase B, on Aurora kinase C and at Aurora kinase A were 8 µM, 0.9 µM and above 100 µM, respectively.

In the case of `CO/N=C1\C(=C2\C(=O)Nc3c(Br)cccc32)Nc2ccccc21`, the IC50 at Aurora kinase B, at Aurora kinase C and on Aurora kinase A was above 100 µM each time.

As for `CO/N=C1\C(=C2\C(=O)Nc3c(F)cccc32)Nc2ccccc21`, the IC50 at Aurora kinase B, at Aurora kinase C and on Aurora kinase A was above 100 µM in each case.

As for `CO/N=C1\C(=C2\C(=O)Nc3c(I)cccc32)Nc2ccccc21`, the IC50 at Aurora kinase B, at Aurora kinase C and on Aurora kinase A was above 100 µM each time.

`O=Nc1c(-c2c(O)[nH]c3ccccc23)[nH]c2ccccc12` [INDIRUBIN-3-MONOXIME]: the IC50 is 2.3 µM at Aurora kinase B, 0.3 µM on Aurora kinase C and 4 µM at Aurora kinase A.

In the case of `O=C1Nc2cc(Br)ccc2/C1=C1/Nc2ccccc2/C1=N\O` [6BIO], the IC50 at Aurora kinase B amounted to 0.9 µM; on Aurora kinase C, 0.2 µM.

With `CO/N=C1\C(c2c(O)[nH]c3ccccc23)=Nc2ccccc21`, the IC50 on Aurora kinase B is 3 µM; at Aurora kinase C it was 0.4 µM; on Aurora kinase A, 4.3 µM.
